For series [1], the target named is T1, HK853 (Thermotoga maritima, UniProt Q9WZV7).
T1 sequence (Q9WZV7 232-489): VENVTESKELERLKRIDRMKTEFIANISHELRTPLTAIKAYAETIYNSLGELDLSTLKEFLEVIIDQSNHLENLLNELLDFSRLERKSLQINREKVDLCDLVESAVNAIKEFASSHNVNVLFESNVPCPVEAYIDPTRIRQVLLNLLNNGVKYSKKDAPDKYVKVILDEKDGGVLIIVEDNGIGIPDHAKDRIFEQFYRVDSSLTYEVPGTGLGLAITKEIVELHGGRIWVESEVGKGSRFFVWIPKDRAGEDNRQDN
As to the kind of experiment: High-throughput primary FP screen for displacement of ADP-BODIPY. In kind it is binding. The note with it: 20 μM compound.

Series [2] deals with T1, HK853. As to the kind of experiment: Control FP competition. The class given is binding. In a few lines:
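Competition format: 25 μM HK853 plus 10 nM ADP-BODIPY probe with 0–1000 μM competing nucleotide and 5% (v/v) DMSO, in 50 mM Tris-HCl pH 7.8, 200 mM KCl, 5 mM MgCl2. Incubation and FP read as for binding, in triplicate. FP plotted against log molar competitor; IC50 from four-parameter logistic fit.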

The next series deals with T2, CheA (Escherichia coli, UniProt P07363).
T2 sequence (P07363 1-654): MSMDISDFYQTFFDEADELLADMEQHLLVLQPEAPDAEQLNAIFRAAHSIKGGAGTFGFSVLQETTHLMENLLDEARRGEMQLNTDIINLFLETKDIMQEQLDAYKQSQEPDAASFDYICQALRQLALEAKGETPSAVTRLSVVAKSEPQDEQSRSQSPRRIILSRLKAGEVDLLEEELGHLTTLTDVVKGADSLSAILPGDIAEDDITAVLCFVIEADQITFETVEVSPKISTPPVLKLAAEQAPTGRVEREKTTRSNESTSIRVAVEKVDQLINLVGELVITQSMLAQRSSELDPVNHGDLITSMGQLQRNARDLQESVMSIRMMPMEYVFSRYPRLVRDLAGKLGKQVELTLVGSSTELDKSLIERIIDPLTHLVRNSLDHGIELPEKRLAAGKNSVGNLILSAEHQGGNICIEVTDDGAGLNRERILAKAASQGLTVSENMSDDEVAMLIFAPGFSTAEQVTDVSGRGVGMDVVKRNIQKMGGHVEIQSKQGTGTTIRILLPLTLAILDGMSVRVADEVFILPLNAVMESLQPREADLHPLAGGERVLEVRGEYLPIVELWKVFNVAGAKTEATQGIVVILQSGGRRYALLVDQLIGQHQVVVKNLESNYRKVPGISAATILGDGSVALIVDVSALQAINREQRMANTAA
As to the kind of experiment: Inhibition of CheA activity. The class given is biochemical. In a few lines:
(§1)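 Enzyme (VicK 2 μM; for CheA, 2 μM CheA plus 6 μM CheW) preincubated with test compound 30 min RT, then radioactive ATP mix added. Final: 3 μM ATP [γ-33P] (20 Ci mmol–1), 5% DMSO, 0.1% Triton X-100 in reaction buffer, pH 7.8. Reacted 30 min RT, quenched in SDS loading buffer, run on SDS-PAGE. Radioactive band density normalised to no-inhibitor control; IC50 from four-parameter logistic fit.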

Series [3] deals with T1, HK853. Nature of the series: Inhibition of HK853 autophosphorylation activity. In kind it is biochemical.
For another series, the target named is T3, VicK (Streptococcus pneumoniae, UniProt Q8DPL8).
T3 sequence (Q8DPL8 36-449 limits assumed): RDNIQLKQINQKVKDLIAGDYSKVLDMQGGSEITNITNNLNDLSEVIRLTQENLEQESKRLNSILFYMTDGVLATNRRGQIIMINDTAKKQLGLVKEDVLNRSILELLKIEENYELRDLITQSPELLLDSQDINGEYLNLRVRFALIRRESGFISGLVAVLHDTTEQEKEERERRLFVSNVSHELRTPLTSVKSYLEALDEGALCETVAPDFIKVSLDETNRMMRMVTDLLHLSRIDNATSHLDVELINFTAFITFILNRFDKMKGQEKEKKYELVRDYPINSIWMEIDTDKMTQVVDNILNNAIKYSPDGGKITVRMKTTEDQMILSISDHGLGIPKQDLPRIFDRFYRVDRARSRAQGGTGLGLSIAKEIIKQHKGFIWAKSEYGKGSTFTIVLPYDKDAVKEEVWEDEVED
As to the kind of experiment: Inhibition of VicK activity. In kind it is biochemical. In a few lines: as §1

A further series relates to B. subtilis 3610. Nature of the series: Broth microdilution antimicrobial testing. The class given is cell-based, Bacillus subtilis. The note with it: for MIC: Bacillus subtilis, 3610, 20 h, read-out: MIC values B. subtilis 3610; for MIC values B. subtilis 3610: n = 2. The essentials: (§2)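 Serial dilutions in Mueller-Hinton Broth 2, inoculated at 5 × 10^5 cfu/mL; wells ≤5% DMSO. Growth, sterility, DMSO and known-antibiotic controls included; inoculum count checked by plating on MHB 2 agar. Incubated 20 h at 37 °C. MIC taken as lowest concentration with no growth visible to unaided eye.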

For another series, the system named is E. coli DC2. As to the kind of experiment: Broth microdilution antimicrobial testing. The class given is cell-based, Escherichia coli. Conditions: for MIC: Escherichia coli, DC2, 20 h, read-out: MIC values E. coli DC2. In a few lines:
as §2
On the technique in general: Broth dilution looks for growth in wells or tubes with falling amounts of substance.

The next series deals with Vero 76 cells. Nature of the series: Cytotoxicity testing. In kind it is cell-based, African green monkey. Conditions: DMSO control, n = 2.
The test system of the next series is four HK proteins. The note with it: cited from earlier work.
For another series, the system named is PhoQ. Conditions: cited from earlier work.

Values after ≈ are worked out from the molar mass of the structure shown.

For `C=CCNC1=C2C[C@@H](C)C[C@H](OC)[C@H](O)[C@@H](C)/C=C(\C)[C@H](OC(N)=O)[C@@H](OC)/C=C\C=C(/C)C(=O)NC(=CC1=O)C2=O` [17-AAG], the “displacement of ADP-BODIPY (1) in primary screening (HTS)” value (shortened to “displacement of ADP-BODIPY”) at HK853 [1] is listed as “failed to displace ADP-BODIPY (1)”.

For `Nc1ncnc2c1ncn2[C@@H]1O[C@H](COP(=O)(O)OP(=O)(O)O)[C@@H](O)[C@H]1O` [ADP (3), adenosine diphosphate], the IC50 – broadly, the concentration that gives 50% inhibition – on HK853 [2] is 27.7 ± 0.9 µM; on CheA, 21.5 µM; against HK853 [3], 2.57 µM; against VicK it was 4.81 µM. The “increased potency over AMP (9)” value on HK853 [3] (from Table 1 IC50 values of HK inhibition) is “more than 300 fold”.

Take `Nc1ncnc2c1ncn2[C@@H]1O[C@H](COP(=O)(O)OP(=O)(O)OP(=O)(O)O)[C@@H](O)[C@H]1O` [ATP (2), adenosine triphosphate]: the IC50 at HK853 [2] came out at 23 ± 1.1 µM.

For `Nc1nc2ccc(OC(F)(F)F)cc2s1` [Compound 12, riluzole], the minimum inhibitory concentration (MIC) (commonly the least concentration at which growth counts as inhibited) is 293 µg/mL (≈ 1250 µM) with B. subtilis 3610 and 128 µg/mL (≈ 547 µM) with E. coli DC2. For the same compound, the IC50 against CheA turned out to be 1340 µM; against VicK it was 618 µM.

Consider `O=c1cc(-c2ccc(O)c(O)c2)oc2cc(O)cc(O)c12` [Compound 15, luteolin], for which the MIC in the series on B. subtilis 3610 was > 128 µg/mL; in the series on E. coli DC2, 8 µg/mL (≈ 27.9 µM). In addition, the values for the IC50 on HK853 [3] and against VicK were 15.1 µM and 216 µM, respectively.

As for `C[S+](C)[O-]` [DMSO, dimethyl sulfoxide], in the series with B. subtilis 3610 (DMSO control), the “MIC values B. subtilis 3610” value is 20% (v/v). Further, the “CC50 Vero 76 Cells” value with Vero 76 cells is >0.5% (v/v). The “MIC values E. coli DC2” value with E. coli DC2 (DMSO control, n = 2) is 10–20% (v/v).

As to `O=c1c(-c2ccc(O)cc2)coc2cc(O)cc(O)c12` [Genistein, genistein], at HK853 [3] (Supporting Information Table 1, n=1), the “inhibition of HK853 activity in follow-up assays” value was “slight inhibition”.

For `N#Cc1c(N)nc2sc(C(=O)Nc3ccc(Br)cc3)c(N)c2c1-c1ccccc1` [TEP, 3,6-diamino-5-cyano-4-phenylthieno[2,3-b]pyridine-2-carboxylic acid (4-bromo-phenyl)-amide], the IC50 values entry in the series with four HK proteins was “low micromolar range”.

In the case of `Nc1ncnc2nc[nH]c12` [adenine (10), adenine], the IC50 against HK853 [3] is 463 µM.

Take `CC1(C)S[C@@H]2[C@H](NC(=O)[C@H](N)c3ccccc3)C(=O)N2[C@H]1C(=O)O` [ampicillin]: the MIC in the series with E. coli DC2 turned out to be 0.25 µg/mL (≈ 0.715 µM).

`O=C(N[C@H](CO)[C@H](O)c1ccc([N+](=O)[O-])cc1)C(Cl)Cl` [chloramphenicol]: the MIC was 2 to 4 µg/mL (≈ 6.19 to 12.4 µM) in the series with B. subtilis 3610 and 0.5 to 1 µg/mL (≈ 1.55 to 3.09 µM) with E. coli DC2.

For the compound `COC1=C2C[C@@H](C)C[C@H](OC)[C@H](O)[C@@H](C)/C=C(\C)[C@H](OC(N)=O)[C@@H](OC)/C=C\C=C(/C)C(=O)NC(=CC1=O)C2=O` [geldanamyin], the “displacement of ADP-BODIPY” value at HK853 [1] was “failed to displace ADP-BODIPY (1)”.

For `C[C@@H]1C[C@H]2O[C@@H]2/C=C\C=C\C(=O)Cc2c(Cl)c(O)cc(O)c2C(=O)O1` [radicicol], the “displacement of ADP-BODIPY” value at HK853 [1] is listed as “failed to displace ADP-BODIPY (1)”. Also, in the series with PhoQ, the “difference in selectivity between Hsp90 and PhoQ” value is reported as > 30 fold.

For the compound `CN[C@H](CC(C)C)C(=O)N[C@H]1C(=O)N[C@@H](CC(N)=O)C(=O)N[C@H]2C(=O)N[C@H]3C(=O)N[C@H](C(=O)N[C@H](C(=O)O)c4cc(O)cc(O)c4-c4cc3ccc4O)[C@H](O)c3ccc(c(Cl)c3)Oc3cc2cc(c3O[C@@H]2O[C@H](CO)[C@@H](O)[C@H](O)[C@H]2O[C@H]2C[C@](C)(N)[C@H](O)[C@H](C)O2)Oc2ccc(cc2Cl)[C@H]1O` [vancomycin], in the series on B. subtilis 3610, the MIC was 0.5 µg/mL (≈ 0.345 µM).

penicillin: the “MIC values B. subtilis 3610” value against B. subtilis 3610 (20 h at 37 °C, lowest concentration that inhibited visible growth) is ≤0.06–0.5 μg mL^–1.

Source of the values: paper PMC4301073 (ACS Chemical Biology, 2014).
